Active and inactive are the calls of the source. The calls are words filed in the database; no cut-off is given here.
What was measured:
J774.A1 [1] = assay: Antiinflammatory activity in mouse J774A.1 cells assessed as inhibition of lipopolysaccharide-induced TNFalpha production pretreated for 2 hrs at 10 uM before LPS challenge; format: functional
Method in brief: (§1)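 J774A.1 macrophages pretreated 2 h with test agent at 10 μM or vehicle, then stimulated with LPS 0.5 μg/ml for 24 h. Media collected and centrifuged (14,000 rpm, 5 min); TNF-α and IL-6 quantified by mouse ELISA kits. Total protein of viable cell pellets measured by Bio-Rad protein assay. Results expressed as percent of LPS control.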

J774.A1 [2] = assay: Antiinflammatory activity in mouse J774A.1 cells assessed as inhibition of lipopolysaccharide-induced IL6 production pretreated for 2 hrs at 10 uM before LPS challenge; format: functional, cell-based; method in brief: as §1

Row | Compound | Activity (J774.A1 [1]) | Activity (J774.A1 [2])
1 | O=C(/C=C/c1ccc(OC2CCCCO2)cc1)/C=C/c1ccc(OC2CCCCO2)cc1 (stereo not drawn) | Active | 
2 | C=CCOc1ccc(/C=C/C(=O)/C=C/c2ccc(OCC=C)cc2)cc1 | Active | 
3 | O=C1/C(=C/c2ccc(Br)o2)CCC/C1=C\c1ccc(Br)o1 | Active | 
4 | CN(C)CCCOc1ccc(/C=C2\CC/C(=C\c3ccc(OCCCN(C)C)cc3)C2=O)cc1 | Active | Active
5 | COc1cc(/C=C2\CC/C(=C\c3ccc(O)c(OC)c3)C2=O)ccc1O | Active | Active
6 | COc1cc(/C=C2\CCC/C(=C\c3ccc(O)c(OC)c3)C2=O)ccc1O | Active | Active
7 | COc1cc(/C=C/C(=O)/C=C/c2ccc(O)c(OC)c2)ccc1O | Active | Active
8 | CN(C)c1ccc(/C=C/C(=O)/C=C/c2ccc(N(C)C)cc2)cc1 | Active | Active
9 | O=C1/C(=C/c2cccs2)CC/C1=C\c1cccs1 | Active | 
10 | COc1cc(/C=C2\CC/C(=C\c3ccc(OC4CCCCO4)c(OC)c3)C2=O)ccc1OC1CCCCO1 (stereo not drawn) | Active | 
11 | CN(C)c1ccc(/C=C2\CCC/C(=C\c3ccc(N(C)C)cc3)C2=O)cc1 | Active | Active
12 | COc1cc(/C=C/C(=O)CC(=O)/C=C/c2ccc(O)c(OC)c2)ccc1O | Active | 
13 | COc1cc(/C=C2\CCC/C(=C\c3ccc(OC4CCCCO4)c(OC)c3)C2=O)ccc1OC1CCCCO1 (stereo not drawn) | Active | 
14 | Cc1ccc(/C=C2\CC/C(=C\c3ccc(C)s3)C2=O)s1 | Active | 
15 | C=CCOc1ccc(/C=C2\CCC/C(=C\c3ccc(OCC=C)cc3)C2=O)cc1 | Active | 
16 | CN(C)c1ccc(/C=C2\CC/C(=C\c3ccc(N(C)C)cc3)C2=O)cc1 | Active | Active
